Measurements from ChEMBL document CHEMBL1153041, “Design, synthesis and biological evaluation of 2H-benzo[b][1,4] oxazine derivatives as hypoxia targeted compounds for cancer therapeutics” (Bioorg Med Chem Lett, 2009).
Calls of active or inactive are those of the source. No cut-off for these calls is given here.

Key:
HepG2 [1] = assay: Cytotoxicity against human HepG2 cells in normoxic condition after 48 hrs by MTT assay; assay type: functional, cell-based
Method in brief: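 HepG2 cells (passage 2 from frozen stock) in RPMI 1640 with 10% FBS, dosed during log-phase growth with drug or vehicle (0.1% DMSO). Normoxic incubation at 37 °C, 5% CO2 for 48 h, then MTT read-out. Duplicate plates split from the same stock cells.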

HepG2 [2] = assay: Cytotoxicity against human HepG2 cells in hypoxic condition after 48 hrs by MTT assay; assay type: functional, cell-based
Method in brief: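 HepG2 cells (passage 2, RPMI 1640 + 10% FBS) given drug or 0.1% DMSO vehicle in log phase. 22 h normoxia, then 2 h hypoxia (1% O2, 5% CO2, 94% N2, 37 °C) in a glove chamber checked by methylene blue indicator, then 24 h reoxygenation. MTT read at 48 h; parallel normoxic duplicate plate.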

HepG2 [3] = assay: Cytotoxicity against human HepG2 cells assessed as cell survival under hypoxic condition at 10 uM after 24 hrs by clonogenic assay; assay type: functional; conditions: HepG2, 24 h, read-out: Survival
Method in brief: (§1)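 HepG2 in RPMI 1640 + 10% FBS, 3.5 × 10^3 cells/well, grown 24 h at 37 °C normoxic, then exposed to vehicle (0.1% DMSO) or drug. Hypoxia 1% O2/5% CO2/94% N2 at 37 °C for 5 h in glove chamber, then reoxygenated (5% CO2, 37 °C) for the rest of 10 days. Acetic acid fixation, crystal violet stain. Colonies >50 μm counted in three random 1-mm grids, expressed relative to controls; Mann–Whitney test.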

HepG2 [4] = assay: Cytotoxicity against human HepG2 cells assessed as cell survival under normoxic condition at 10 uM […] by clonogenic assay relative to control; assay type: functional; conditions: read-out: Survival
Method in brief: (§2)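 HepG2 in RPMI 1640 + 10% FBS, 3.5 × 10^3 cells/well, allowed 24 h growth at 37 °C. Vehicle (0.1% DMSO) or drug then applied, with 10 days incubation under normoxia (5% CO2, 37 °C). Fixed in 10% acetic acid, stained with crystal violet. Colonies >50 μm were counted visually in three random 1-mm × 1-mm grids, relative to controls; Mann–Whitney test.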

HepG2 [5] = assay: Cytotoxicity against human HepG2 cells assessed as cell survival under normoxic condition at 50 uM after 24 hrs by clonogenic assay relative to control; assay type: functional; conditions: HepG2, 24 h, read-out: Survival; method in brief: as §2
HepG2 [6] = assay: Cytotoxicity against human HepG2 cells assessed as assessed as cell survival under hypoxic condition at 50 uM after 24 hrs by clonogenic assay; assay type: functional; conditions: HepG2, 24 h, read-out: Survival; method in brief: as §1
HepG2 [7] = assay: Down regulation of hypoxia inducible HIF1alpha gene expression in human HepG2 cells at 20 uM by RT-PCR; assay type: functional, cell-based
Method in brief: (§3)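 Total RNA extracted with TRIzol, then quantitative RT-PCR: 50 °C 2 min, 95 °C 10 min, 40 cycles of 95 °C 15 s / 60 °C 1 min, with melting curves. Ct normalized to GAPDH; treated-minus-control ΔCt converted by 2^ to relative expression.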

HepG2 [8] = assay: Down regulation of hypoxia inducible P21 gene expression in human HepG2 cells at 20 uM by RT-PCR; assay type: functional, cell-based; method in brief: as §3
HepG2 [9] = assay: Down regulation of hypoxia inducible VEGF gene expression in human HepG2 cells at 20 uM by RT-PCR; assay type: functional, cell-based; method in brief: as §3
HepG2 [10] = assay: Cytotoxicity against human HepG2 cells assessed as cell survival under normoxic condition at 25 uM after 24 hrs by clonogenic assay relative to control; assay type: functional; conditions: HepG2, 24 h, read-out: Survival; method in brief: as §2
HepG2 [11] = assay: Cytotoxicity against human HepG2 cells assessed as cell survival under normoxic condition assessed as cell survival at 100 uM after 24 hrs by clonogenic assay relative to control; assay type: functional; conditions: HepG2, 24 h, read-out: Survival; method in brief: as §2
HepG2 [12] = assay: Cytotoxicity against human HepG2 cells assessed as cell survival under hypoxic condition at 25 uM after 24 hrs by clonogenic assay relative to control; assay type: functional; conditions: HepG2, 24 h, read-out: Survival; method in brief: as §1
HepG2 [13] = assay: Cytotoxicity against human HepG2 cells assessed as cell survival under hypoxic condition at 100 uM after 24 hrs by clonogenic assay relative to control; assay type: functional; conditions: HepG2, 24 h, read-out: Survival; method in brief: as §1
HepG2 [14] = assay: Cytotoxicity against human HepG2 cells assessed as cell survival under hypoxic condition at 400 uM after 24 hrs by clonogenic assay relative to control; assay type: functional, cell-based; conditions: in the assay text read “normoxic” for “hypoxic”
[15] = Homo sapiens, HepG2, 48 h, read-out: IC50

Question: What does the source list for `c1ccc(C2=Nc3ccccc3OC2)cc1`?
Answer: IC50 (HepG2 [1]; [15]): 87 µM; IC50 (HepG2 [2]; [15]): 10 µM; viability at 10 µM (HepG2 [3]): -71%

Question: For `Cc1ccc(C2=Nc3cc(F)ccc3OC2)cc1`, which IC50 (HepG2 [1]; hepg2) is on record?
Answer: Its IC50 is “Not Active”.

Question: What about the IC50 (HepG2 [2]; [15]) of the same compound?
Answer: Its IC50 is 100 µM.

Question: For `O=[N+]([O-])c1ccc2c(c1)N=C(c1ccc(Cl)cc1)CO2`, which IC50 (HepG2 [1]; [15]) is on record?
Answer: Its IC50 is 78 µM.

Question: And the IC50 (HepG2 [2]; [15])?
Answer: Its IC50 is 20 µM.

Question: What about the viability at 10 µM (HepG2 [4]) of the same compound?
Answer: Its viability at 10 µM is 10%.

Question: And the viability at 50 µM (HepG2 [5])?
Answer: The viability at 50 µM was -11%.

Question: And the viability at 10 µM (HepG2 [3])?
Answer: The viability at 10 µM was -28%.

Question: What about the viability at 50 µM (HepG2 [6]) of the same compound?
Answer: The viability at 50 µM was -83%.

Question: Which IC50 (HepG2 [2]; [15]) does the source give for `Cc1ccc2c(c1)N=C(c1ccc(Cl)cc1)CO2` here?
Answer: The IC50 was 87 µM.

Question: And the viability at 50 µM (HepG2 [5])?
Answer: Its viability at 50 µM is 3%.

Question: And the viability at 50 µM (HepG2 [6])?
Answer: Its viability at 50 µM is -65%.

Question: And the Activity (HepG2 [7])?
Answer: The Activity was “Active”.

Question: What about the Activity (HepG2 [8]) of the same compound?
Answer: The Activity was “Active”.

Question: And the Activity (HepG2 [9])?
Answer: The Activity was “Active”.

Question: What about the viability at 25 µM (HepG2 [10]) of the same compound?
Answer: Its viability at 25 µM is 5%.

Question: What about the viability at 100 µM (HepG2 [11]) of the same compound?
Answer: Its viability at 100 µM is 10%.

Question: And the viability at 25 µM (HepG2 [12])?
Answer: Its viability at 25 µM is -31%.

Question: What about the viability at 100 µM (HepG2 [13]) of the same compound?
Answer: The viability at 100 µM was -90%.

Question: And the Activity (HepG2 [14])?
Answer: Its Activity is “Not toxic”.

Question: Which IC50 (HepG2 [1]; [15]) does the source give for `Clc1ccc2c(c1)N=C(c1ccccc1)CO2` here?
Answer: Its IC50 is 78 µM.

Question: What about the IC50 (HepG2 [2]; [15]) of the same compound?
Answer: Its IC50 is 30 µM.

Question: How did the IC50 (HepG2 [1]; hepg2) turn out when `Cc1ccc2c(c1)N=C(c1ccc(F)cc1)CO2` was run?
Answer: Its IC50 is “Not Active”.

Question: What about the IC50 (HepG2 [2]; hepg2) of the same compound?
Answer: The IC50 was “Not Active”.

Question: Which IC50 (HepG2 [1]; hepg2) does the source give for `Cc1ccc(C2=Nc3ccc(Cl)cc3OC2)cc1` here?
Answer: Its IC50 is “Not Active”.

Question: What about the IC50 (HepG2 [2]; [15]) of the same compound?
Answer: Its IC50 is 10 µM.

Question: `Clc1ccc(C2=Nc3ccc(Cl)cc3OC2)cc1` was tested. Which IC50 (HepG2 [1]; [15]) did it give?
Answer: Its IC50 is 88 µM.

Question: And the IC50 (HepG2 [2]; [15])?
Answer: Its IC50 is 28 µM.
